Results: ChEMBL document CHEMBL4350963, “Discovery and Lead-Optimization of 4,5-Dihydropyrazoles as Mono-Kinase Selective, Orally Bioavailable and Efficacious Inhibitors of Receptor Interacting Protein 1 (RIP1) Kinase” (J Med Chem, 2019)

Legend:
[1] = Chromatographic hydrophobicity index, log D of the compound at pH 7.4 by reverse-phase HPLC analysis; format: physicochemical; settings: buffer
In short: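 Log D at pH 7.4 was calculated from the retention time on a fast-gradient reverse-phase HPLC run.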

[2] = Cmax in rat at 2 mg/kg, po; format: ADME, organism-based; design: dose 2 mg/kg, route oral; settings: in vivo
In short: (§1)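 Rat pharmacokinetics: the iv arm was dosed at 1 mg/kg in 5% DMSO/20% Cavitron aqueous solution. The oral arm was dosed at 2 mg/kg in 5% DMSO/6% Cavitron aqueous solution. Bioavailability was calculated non-crossover, from average exposures in separate oral and iv studies.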

[3] = Tmax in rat at 2 mg/kg, po; format: ADME, organism-based; settings: in vivo
[4] = Volume of distribution at steady state in rat at 1 mg/kg, iv; format: ADME, organism-based; settings: in vivo, read-out: Vdss
[5] = AUC (0 to infinity) in rat at 1 mg/kg, iv; format: ADME, organism-based; design: dose 1 mg/kg, time infinity, route intravenous; settings: in vivo; in short: as §1
[6] = Oral bioavailability in rat at 2 mg/kg; format: ADME, organism-based; settings: in vivo
[7] = Time at which mouse plasma concentration stays above in vitro IC50 for RIP1 in mouse L929 cells assessed as reduction in TNFalpha/QVD-Oph-induced necroptosis in mouse at 10 mg/kg/day added to chow pellets; format: ADME, organism-based; settings: in vivo
[8] = Time at which mouse plasma concentration stays above in vitro IC90 for RIP1 in mouse L929 cells assessed as reduction in TNFalpha/QVD-Oph-induced necroptosis in mouse at 100 mg/kg/day added to chow pellets; format: ADME, organism-based; settings: in vivo
[9] = Unbound brain to blood concentration ratio in C57BL/6 mouse at 9.6 to 96 mg/kg/day added to chow pellets; format: ADME, organism-based; settings: po, read-out: K(p,uu,brain)
[10] = Lipophilicity, log P of the compound; format: physicochemical; settings: octanol/water
[11] = Drug metabolism in rat blood assessed as hydroxylation; format: ADME, tissue-based
[12] = Drug metabolism in rat bile assessed as hydroxylation; format: ADME, tissue-based
[13] = Drug metabolism in rat urine assessed as hydroxylation; format: ADME
[14] = Drug exposure in rat at 2 mg/kg, po; format: ADME, organism-based; settings: in vivo, BLD = below limit of detection; in short: as §1
[15] = AUC (0 to infinity) in rat at 2 mg/kg, po; format: ADME, organism-based; design: dose 2 mg/kg, route oral, time infinity; settings: in vivo; in short: as §1

Row | chromatographic logD [1] | Structure (SMILES) | further results
1 | 5 | N#Cc1cc(N2CCC(C(=O)N3N=CC[C@H]3c3cc(F)cc(F)c3)CC2)ncn1 | Cmax [2]: 215 ng/mL; Tmax [3]: 30 min; Vd [4]: 4.6 L/kg; AUC(0-inf) [5]: 410 ng·h/mL; bioavailability [6]: 88%; Time [7]: > 24 h; Time [8]: > 24 h; Kp uu [9]: 2.5
2 | 2 | O=C(c1c[nH]nn1)N1CCC(C(=O)N2N=CCC2c2ccccc2)CC1 (configuration not stated) | Vd [4]: 1.3 L/kg; AUC(0-inf) [5]: 450 ng·h/mL
3 | 4.7 | O=C(C1CCN(c2ncccn2)CC1)N1N=CC[C@H]1c1ccccc1 | –
4 | 6.3 | O=C(C1CCN(c2ccccc2)CC1)N1N=CC[C@H]1c1ccccc1 | –
5 | 4.4 | CC(C)C(=O)N1N=CCC1c1ccccc1 (configuration not stated) | –
6 | 6.3 | O=C(C1CCN(c2ccccc2)CC1)N1N=CCC1c1ccccc1 (configuration not stated) | –
7 | 4.9 | CN1CCN(C(=O)C(C)(C)C)C(c2ccccc2)C1 (configuration not stated) | –
8 | 5.8 | CC(C)(C)C(=O)N1N=CC[C@H]1c1ccccc1 | logP [10]: 5.9; Drug metabolism [11]: Metabolite_Detected; Drug metabolism [12]: Metabolite_Detected; Drug metabolism [13]: Metabolite_Detected; Drug uptake [14]: Bld
9 | 6.6 | Cc1ccc(C2CC=NN2C(=O)C(C)(C)C)cc1F (configuration not stated) | –
10 | 6.4 | Cc1ccc(C2CC=NN2C(=O)C(C)(C)C)cc1 (configuration not stated) | –
11 | 2.4 | O=C(c1ccccn1)N1N=CCC1c1ccccc1 (configuration not stated) | –
12 | 3.5 | CC(C)(C)C(=O)N1N=CCC1c1ccccn1 (configuration not stated) | –
13 | 8 | CC(C)(C)C(=O)N1N=CCC1c1ccc(C(C)(C)C)cc1 (configuration not stated) | –
14 | 3.2 | CC(C)(C)C(=O)N1N=CCC1c1ccncc1 (configuration not stated) | –
15 | 2.7 | O=C(c1ccncc1)N1N=CCC1c1ccccc1 (configuration not stated) | –
16 | 3.1 | O=C(C1CCOCC1)N1N=CCC1c1ccccc1 (configuration not stated) | Cmax [2]: 95 ng/mL; Tmax [3]: 5 min; AUC(0-inf) [15]: 44 ng·h/mL
17 | 3.1 | O=C(c1ccccn1)N1CCC(C(=O)N2N=CCC2c2ccccc2)CC1 (configuration not stated) | –

Row | chromatographic logD [1] | Structure (SMILES) | further results
18 | 2.9 | O=C(c1cocn1)N1CCC(C(=O)N2N=CCC2c2ccccc2)CC1 (configuration not stated) | Vd [4]: 0.98 L/kg; AUC(0-inf) [5]: 290 ng·h/mL
19 | 5.4 | O=C(C1CCCC1)N1N=CCC1c1ccccc1 (configuration not stated) | –
20 | 4.1 | CC(C)(C)C(=O)N1N=CCC1c1ccc(S(C)(=O)=O)cc1 (configuration not stated) | –
21 | 2.4 | O=C(c1cc[nH]n1)N1CCC(C(=O)N2N=CCC2c2ccccc2)CC1 (configuration not stated) | –
22 | 6.5 | C[C@@H]1C=NN(C(=O)C(C)(C)C)[C@@H]1c1ccccc1 | –
23 | 3.4 | CC(C)(CO)C(=O)N1N=CCC1c1ccccc1 (configuration not stated) | –
24 | 2.7 | CC(C)(C)C(=O)N1N=CCC1c1cc[nH]n1 (configuration not stated) | –
25 | 1.1 | CN1CCC(C(=O)N2N=CCC2c2ccccc2)CC1 (configuration not stated) | –
26 | 3.2 | CC(C)(C)C(=O)N1N=CCC1c1cccnc1 (configuration not stated) | Cmax [2]: 360 ng/mL; Tmax [3]: 5 min; AUC(0-inf) [15]: 260 ng·h/mL
27 | 4.6 | O=C(c1ccccc1)N1N=CCC1c1ccccc1 (configuration not stated) | –
28 | 5.9 | CC(C)(C)C(=O)N1N=CCC1c1cccc(F)c1 (configuration not stated) | –
29 | 2.5 | CC(C)(C)C(=O)N1CCNCC1c1ccccc1 (configuration not stated) | –
30 | 5.9 | O=C(C1CCCCC1)N1N=CCC1c1ccccc1 (configuration not stated) | –
31 | 5.8 | CC(C)(C)C(=O)N1N=CCC1c1ccccc1 (racemic) | –
32 | 4.1 | CC(C)(C)C(=O)N1N=CCC1C1CCOCC1 (configuration not stated) | –
33 | 5.2 | N#Cc1cnc(N2CCC(C(=O)N3N=CC[C@H]3c3cc(F)cc(F)c3)CC2)cn1 | Cmax [2]: 73 ng/mL; Tmax [3]: 38 min; Vd [4]: 6.1 L/kg; AUC(0-inf) [5]: 400 ng·h/mL; bioavailability [6]: 99%
34 | 3.2 | CCC(=O)N1CCC(C(=O)N2N=CCC2c2ccccc2)CC1 (configuration not stated) | –
